Compound activity from PubChem.
An excerpt weighted towards active compounds, which were near 1.5% of everything screened.
Cneo AK release = Cryptococcus neoformans lysis via adenylate kinase release; lysis activity, % at 15 µM; C. neoformans lysis, adenylate kinase release luminescence, 4 h; normalised: neutral wells 0, clomiphene wells 100; hit rate 0.2% among 360,000;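 active = mean lysis activity across replicates of at least 80%, whatever share of replicates individually reach that level; inactive = mean lysis activity below 80%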
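Schedule: static 4 h at 37 °C with compound, 1 h detection; system: C. neoformans cells; benchmarks: Clomiphene as positive control; buffer or medium: fresh YPD medium; measure: luminescence rise reflecting yeast cell lysis; measured by: luminescent adenylate kinase detection reagent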
PGC1a acetyl inh = lowers PGC1a acetylation signal in U2OS cells | AlphaScreen anti-acetyl-lysine; with virally co-expressed GCN5 acetyltransferase | inhibition, % at 15.6 µM | hit rate 0.17% among 350,000 | AID 651687;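 active = every replicate shows inhibition of at least 40%; inconclusive = mean inhibition at least 40% but some replicate below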
Wnt bcat act = Wnt/beta-catenin pathway activation | Wnt/beta-catenin reporter cell assay, activator, plate reader | activation, % at 9.35 µM | hit rate 1.2% among 300,000 | AID 743398; in the data active = activation above about 30%, passing the limit was not always enough; inconclusive = no clear call, values can overlap the other calls
MITF TRPM1 HTS = activators of MITF-driven TRPM1 promoter activity in SK-MEL-5 cells; SK-MEL-5 TRPM1-promoter luciferase, 24 h; % of positive control, neutral wells = 0; activation, % at 12.5 µM; hit rate 0.75% among 300,000; AID 588334;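 active = mean activation of at least 80% with every replicate also reaching 80%; inconclusive = mean reaches 80% but some replicate falls short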
Large screens that a line does not name were inactive.

Cc1sc2c(c1C)C(=O)/C(=C\Nc1ccncc1)S(=O)(=O)N2C	Wnt bcat act 43.6 (no result: MITF TRPM1 HTS)
O=C(NCc1cccnc1)c1ccc(-c2ccc(Cl)cc2)o1	none (no result: Cneo AK release, PGC1a acetyl inh)
CCCNC(=O)C[C@H]1C[C@H]2c3cc(NC(=O)Nc4ccccc4)ccc3O[C@H]2[C@H](CO)O1	none (no result: Wnt bcat act, MITF TRPM1 HTS)
CC(=O)N1[C@@H](CO)[C@H](c2ccc(-c3ccccc3)cc2)[C@@H]1CNC(=O)C1CC1	Cneo AK release 95 (no result: Wnt bcat act, MITF TRPM1 HTS)
Cc1occc1-c1nnc(SC(C)C(=O)Nc2ccccc2F)o1 (configuration not stated)	Wnt bcat act 41.8
COc1ccc(OCCSc2nc(N)cc(N)n2)cc1	MITF TRPM1 HTS 95
C[C@H](NC(=O)[C@@H]1N[C@@H]2c3ccc(-c4cccnc4)c(=O)n3C[C@@H]2[C@H]1CO)c1ccccc1	none (no result: PGC1a acetyl inh, Wnt bcat act, MITF TRPM1 HTS)
CC(=O)N(C)C[C@@H]1Oc2ncc(C#Cc3ccccn3)cc2C(=O)N([C@@H](C)CO)C[C@H]1C	none (no result: PGC1a acetyl inh, Wnt bcat act, MITF TRPM1 HTS)
O=C(Nc1ccccc1)Nc1nnc(-c2ccccc2)s1	Wnt bcat act 33 (no result: MITF TRPM1 HTS)
Cc1ccc(-c2cc(C(=O)Nc3cccnc3)[nH]n2)c(O)c1C	Wnt bcat act 44, MITF TRPM1 HTS 114 (no result: Cneo AK release, PGC1a acetyl inh)
Nc1nnc(/C=C/c2ccccc2Cl)s1	Wnt bcat act 55 (no result: Cneo AK release, PGC1a acetyl inh, MITF TRPM1 HTS)
CC1CC(=O)Nc2ccccc2N1C(=O)Nc1ccc(F)cc1 (configuration not stated)	Wnt bcat act 39 (no result: MITF TRPM1 HTS)
C[C@@H]1CCCCO[C@@H](CN(C)Cc2ccccc2)[C@H](C)CN([C@H](C)CO)C(=O)c2cc(NC(=O)Nc3ccccc3)ccc2O1	none (no result: Wnt bcat act, MITF TRPM1 HTS)
Cc1ccccc1-c1cnc2c(c1)C(=O)N([C@H](C)CO)C[C@H](C)[C@H](CN(C)Cc1ccncc1)O2	none (no result: Wnt bcat act, MITF TRPM1 HTS)
Cc1ccc(/C=N/Nc2nc(Cl)c(Cl)cc2Cl)s1	Wnt bcat act 72
COc1cccc2sc(Nc3nnc(-c4ccc(F)cc4)o3)nc12	none
O=C(Nc1ccccc1)Nc1ccc2ccccc2c1	Wnt bcat act 44, MITF TRPM1 HTS 92 (no result: Cneo AK release)
COc1ccc(SCC(=O)Nc2ccc(N3CCN(C)CC3)c(F)c2)cc1	none (no result: Cneo AK release, PGC1a acetyl inh)
Cc1cc(C(=O)COC(=O)CC(NC(N)=O)c2ccc(Cl)cc2)c(C)n1C (configuration not stated)	none (no result: MITF TRPM1 HTS)
Cc1cccc(NC(=O)NC(=O)c2ccccc2)n1	Wnt bcat act 37 (no result: Cneo AK release)
CCC(=O)Oc1ccc(C(=O)Nc2ccc3c(c2)OCO3)cc1	none (no result: Cneo AK release)
C[C@H]1CN([C@@H](C)CO)S(=O)(=O)c2ccc(C#CC3CC3)cc2O[C@@H]1CN(C)CC1CCOCC1	none (no result: Wnt bcat act, MITF TRPM1 HTS)
COc1cccc(/C=C2\Oc3ccc(O)cc3C2=O)c1O	Wnt bcat act 38
CCCNC(=O)N1[C@H](CO)[C@@H](c2ccc(C3=CCCC3)cc2)[C@H]1CNC(C)=O	none (no result: Wnt bcat act, MITF TRPM1 HTS)
COc1ccc(S(=O)(=O)NCCC(=O)NCc2ccc(F)cc2)cc1	PGC1a acetyl inh 80 (no result: Wnt bcat act)
O=C(N=Nc1c(O)[nH]c2ccccc12)c1ccc(CN2CCOCC2)cc1	none
Cc1cc(OCc2ccc(C(=O)NN=C3CCCC3)cc2)ccc1Cl	Wnt bcat act 46 (no result: Cneo AK release, PGC1a acetyl inh)
Cc1ccc(NC(=O)c2cn(-c3cccc(C)n3)cn2)cc1	MITF TRPM1 HTS 106 (no result: Wnt bcat act)
CC(=O)Nc1ccc2ccccc2c1	none (no result: Wnt bcat act)
O=C(N/N=C/C=C\c1ccco1)c1ccccn1	none (no result: Cneo AK release, PGC1a acetyl inh)
COc1cccc(C(=O)Nc2cc(C(=O)NCCc3ccccc3)ccc2Cl)c1	none
CCCC#Cc1ccc(CC[C@H]2O[C@H]3CC[C@H](CO)O[C@H]3C[C@@H]2n2cc(C(C)(C)O)nn2)cc1	none (no result: Cneo AK release, Wnt bcat act, MITF TRPM1 HTS)
CO[C@@H]1CN(C)C(=O)c2ccc(NC(=O)c3ccccn3)cc2OC[C@@H](C)N(C(=O)C2CCC2)C[C@H]1C	none (no result: PGC1a acetyl inh, Wnt bcat act, MITF TRPM1 HTS)
Fc1ccccc1CSCc1nc2ccccc2[nH]1	MITF TRPM1 HTS 90.2
O=C(Cn1cnc2c(oc3ccccc32)c1=O)c1ccccc1	Wnt bcat act 48.5 (no result: MITF TRPM1 HTS)
C[C@H]1CN([C@@H](C)CO)C(=O)c2cc(-c3ccc(F)cc3)cnc2O[C@@H]1CN(C)CC1CCCCC1	Cneo AK release 90.0 (no result: Wnt bcat act, MITF TRPM1 HTS)
